Reference: ChEMBL document CHEMBL1121539, “Antitumor structure-activity relations. Nitrosoureas vs. L-1210 leukemia” (J Med Chem, 1980)

Legend:
[1] = tested on: L1210; test: Toxicity against L-1210 leukemia cells in mice after intraperitoneal administration, activity is expressed as LD10; parameters: LD10: unit not given here; conditions: mouse, in vivo, ip
[2] = Partition coefficient (logP); format: physicochemical; conditions: octanol/water
Method in brief: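 Shake partitioning between octanol and distilled water gave log P. For carboxylate substituents, log P was taken in 0.1 N NaOH, with Na+ as counterion.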

[3] = tested on: L1210; test: Tested for 3 log kill of leukemia cells; format: functional, Mus musculus
Method in brief: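 L-1210 leukemia cells (10^4) were inoculated intracerebrally into BDF2 mice, and drug was given intraperitoneally. The end point was the dose giving 3 log kill, expressed as log 1/C. The value comes from one or more individual experiments.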

| Structure (SMILES) | log(1/LD10) [1] | logP ([2]; read-out: logP) | log(1/C) [3] | LD10 [1] | logP [2] |
| --- | --- | --- | --- | --- | --- |
| O=NN(CCCl)C(=O)NC1CCS(=O)(=O)CC1 | 1.22 | 0.19 | 1.93 | – | – |
| O=NN(CCCl)C(=O)NC1CCC(=O)NC1=O (configuration not stated) | 1.16 | – | 1.8 | – | – |
| CCCCCC(C)NC(=O)N(CCCl)N=O (configuration not stated) | 0.642 | 3.55 | 0.853 | – | – |
| O=NN(CCCl)C(=O)NCCF | 0.49 | 0.95 | 0.673 | – | – |
| O=NN(CCCl)C(=O)NC1CCCCCCCCCCC1 | -0.573 | 5.8 | 0.599 | – | – |
| O=NN(CCCl)C(=O)NC1C2CC3CC(C2)CC1C3 (configuration not stated) | 0.512 | 3.62 | 0.854 | – | – |
| O=NN(CCCl)C(=O)NC1CCSc2ccccc21 (configuration not stated) | 0.585 | 2.91 | 1.4 | – | – |
| O=NN(CCF)C(=O)NC1CCSCC1 | 0.827 | 1.43 | 1.69 | – | – |
| O=NN(CCF)C(=O)NC1CSCSC1 | 0.802 | 1.54 | 1.78 | – | – |
| CC(=O)OCC1CCC(NC(=O)N(CCCl)N=O)CC1 (configuration not stated) | 1.02 | 2.35 | 1.66 | – | – |
| O=NN(CCF)C(=O)NCCF | 1.37 | 0.38 | 1.6 | – | – |
| O=NN(CCCl)C(=O)NC1C(O)CCCC1O (configuration not stated) | 1.17 | 0.16 | – | – | – |
| O=NN(CCCl)C(=O)NC1CCC(NC(=O)N(CCCl)N=O)CC1 (configuration not stated) | 0.66 | 3.57 | – | – | – |
| COC1OC(COC(C)=O)C(OC(C)=O)C(NC(=O)N(CCCl)N=O)C1OC(C)=O (configuration not stated) | 1.06 | 0.67 | – | – | – |
| CC(=O)OC1CCC(NC(=O)N(CCCl)N=O)CC1 (configuration not stated) | 0.813 | 1.66 | 1.55 | – | – |
| Cc1cc(C)c(NC(=O)N(CCCl)N=O)c(C)c1 | 0.675 | 3.11 | 1.58 | – | – |
| O=COCC1CCC(NC(=O)N(CCCl)N=O)CC1 (configuration not stated) | 1.12 | 1.85 | 1.62 | – | – |
| CCOC(=O)C1(NC(=O)N(CCCl)N=O)CCCCC1 | -0.214 | 3.45 | 0.582 | – | – |
| O=NN(CCF)C(=O)NC1CC2CCC1C2 (configuration not stated) | 0.547 | 2.4 | 1.25 | – | – |
| CCOC(=O)C1(NC(=O)N(CCCl)N=O)CCCC1 | 0.072 | 2.88 | 0.562 | – | – |
| CC(=O)OCC1OCC(NC(=O)N(CCCl)N=O)C(OC(C)=O)C1OC(C)=O (configuration not stated) | – | 1.87 | 1.79 | – | – |

| Structure (SMILES) | log(1/LD10) [1] | logP ([2]; read-out: logP) | log(1/C) [3] | LD10 [1] | logP [2] |
| --- | --- | --- | --- | --- | --- |
| CC(C)(C)C1CCC(NC(=O)N(CCCl)N=O)CC1 (configuration not stated) | -0.212 | 4.66 | 0.684 | – | – |
| CCOC(=O)C1CCC(NC(=O)N(CCCl)N=O)CC1 (configuration not stated) | 0.967 | 2.2 | 1.51 | – | – |
| O=NN(CCCl)C(=O)NC1(C(=O)O)CCCC1 | 0.308 | 1.82 | 0.605 | – | – |
| CC1CCC(NC(=O)N(CCF)N=O)CC1 (configuration not stated) | 0.72 | 2.72 | 1.16 | – | – |
| CC1(C)CCC(NC(=O)N(CCF)N=O)CC1 | 0.674 | 3.13 | 1.09 | – | – |
| O=NN(CCF)C(=O)NC1CCCCC1 | 0.806 | 2.25 | 1.34 | – | – |
| O=NN(CCF)C(=O)NC1CCCCCCCCCCC1 | 0.496 | 5.22 | – | – | – |
| C[C@H]1CC[C@H](NC(=O)N(CCCl)N=O)CC1 | 0.771 | – | 1.55 | – | – |
| O=NN(CCCl)C(=O)N[C@H]1CC[C@@H](O)CC1 | 0.735 | – | 1.36 | – | – |
| O=NN(CCCl)C(=O)N[C@H]1CC[C@H](C(=O)O)CC1 | 1.01 | 1.53 | 1.47 | – | – |
| O=NN(CCCl)C(=O)N[C@H]1CC[C@H](CC(=O)O)CC1 | 0.863 | 2.16 | 1.65 | – | – |
| O=NN(CCCl)C(=O)N[C@H]1CCCC[C@@H]1Cl | 0.672 | – | 1.34 | – | – |
| O=NN(CCCl)C(=O)N[C@@H]1CCCC[C@H]1O | 1.1 | 1.34 | 1.82 | – | – |
| C[C@H]1S(=O)(=O)C[C@H](NC(=O)N(CCCl)N=O)CS1(=O)=O | 0.801 | -0.53 | 1.89 | – | – |
| C[C@H]1CCC[C@@H](NC(=O)N(CCCl)N=O)C1 | 0.315 | 3.37 | 1.09 | – | – |
| O=NN(CCCl)C(=O)N[C@@H]1CCCC[C@@H]1Cl | 0.446 | 2.73 | 0.951 | – | – |
| CO[C@H]1CC[C@H](NC(=O)N(CCCl)N=O)CC1 | 0.841 | 2.09 | 1.44 | – | – |
| COC(=O)[C@H]1CC[C@H](NC(=O)N(CCCl)N=O)CC1 | 1.05 | 1.89 | – | – | – |
| C[C@H]1CCC[C@H](NC(=O)N(CCCl)N=O)C1 | – | – | 1.09 | 0.352 | 3.3 |
| O=NN(CCF)C(=O)N[C@H]1CC[C@H](C(=O)O)CC1 | – | – | 1.21 | – | 1.1 |
| C[C@H]1S(=O)(=O)C[C@@H](NC(=O)N(CCCl)N=O)CS1(=O)=O | 1.04 | -0.53 | 1.89 | – | – |

| Structure (SMILES) | log(1/LD10) [1] | logP ([2]; read-out: logP) | log(1/C) [3] | LD10 [1] | logP [2] |
| --- | --- | --- | --- | --- | --- |
| C[C@H]1CC[C@@H](NC(=O)N(CCCl)N=O)CC1 | 0.435 | 3.3 | – | – | – |
| O=NN(CCCl)C(=O)N[C@@H]1CCC[C@H](O)C1 | 0.698 | 1.11 | 1.28 | – | – |
| CC1(NC(=O)N(CCCl)N=O)CCCC1 | -0.03 | 2.7 | 0.576 | – | – |
| O=NN(CCCl)C(=O)NC1CC2CCC1C2 (configuration not stated) | 0.591 | 2.98 | 1.21 | – | – |
| O=NN(CCCl)C(=O)NC1CCCC1 | 0.215 | 2.19 | 0.74 | – | – |
| CN(C)C(=O)c1ccc(NC(=O)N(CCCl)N=O)cc1 | – | 1.07 | 1.87 | 1.27 | – |
| O=NN(CCF)C(=O)NC1CCSc2ccccc21 (configuration not stated) | 0.896 | 2.33 | 1.31 | – | – |
| CC1CC(O)C(NC(=O)N(CCCl)N=O)C(O)C1 (configuration not stated) | 1.12 | 0.69 | – | – | – |
| CC(C)(C)C1CCCC(NC(=O)N(CCCl)N=O)C1 (configuration not stated) | 0.239 | 4.6 | 0.763 | – | – |
| O=NN(CCF)C(=O)NC1CS(=O)(=O)CS(=O)(=O)C1 | 0.626 | -1.48 | 1.69 | – | – |
| O=NN(CCCl)C(=O)NC(Cc1ccccc1)C(=O)O (configuration not stated) | 0.563 | 2.59 | 1.1 | – | – |
| CC(=O)OCC1CCC(NC(=O)N(CCF)N=O)CC1 (configuration not stated) | 0.705 | 1.77 | 0.984 | – | – |
| CC1CC(NC(=O)N(CCCl)N=O)CC(C)(C)C1 (configuration not stated) | -0.434 | 4.06 | 0.294 | – | – |
| O=NN(CCCl)C(=O)NC1CCC(Cl)CC1 (configuration not stated) | 0.738 | 2.66 | 1.25 | – | – |
| CC(=O)OCC1OC(NC(=O)N(CCCl)N=O)C(OC(C)=O)C(OC(C)=O)C1OC(C)=O (configuration not stated) | 1.41 | 1.04 | – | – | – |
| CC(=O)OC1CCC(NC(=O)N(CCF)N=O)CC1 (configuration not stated) | 0.884 | 1.33 | 1.4 | – | – |
| COCC1OC(O)C(NC(=O)N(CCCl)N=O)C(OC)C1OC (configuration not stated) | 0.682 | 0.8 | 1.48 | – | – |
| O=NN(CCCl)C(=O)NCCCl [CARMUSTINE] | 0.718 | – | 1.59 | – | – |
| O=NN(CCCl)C(=O)NC1CCCCC1 [LOMUSTINE] | 0.613 | – | 1.25 | – | – |
